From ChEMBL document CHEMBL2429835
Converted amounts (≈) assume the structure as drawn. The source made the active and inactive calls. No cut-off for these calls is given here.

How the values were obtained:
[1] = system: Mycobacterium tuberculosis; test: Antimycobacterial activity against cycloserine-resistant Mycobacterium tuberculosis ATCC 35826; assay type: functional
In short: (§1)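 Strain (H37Rv or ATCC single-drug-resistant isolates) grown to late log phase in 7H9 with 0.2% glycerol, 0.05% Tween80, 10% OADC. Cells washed into PBS, passed through 8 μm filter, frozen; CFU titred on 7H11 agar. MABA MIC is the lowest concentration giving ≥90% growth inhibition versus untreated controls.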

[2] = system: Mycobacterium tuberculosis; test: Antimycobacterial activity against isoniazid-resistant Mycobacterium tuberculosis ATCC 35822; assay type: functional; in short: as §1
[3] = system: Mycobacterium tuberculosis variant bovis BCG; test: Antimycobacterial activity against Mycobacterium bovis BCG ATCC 35734 at 100 ug/ml after 8 days by microplate Alamar blue assay; assay type: functional, organism-based
In short: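 MABA in 7H12 (M. abscessus, M. bovis BCG) or 7H9 (others). Pre-dye incubation: M. abscessus 37 °C 3 days; BCG 37 °C 7 days; M. chelonae 30 °C 3 days; M. marinum 30 °C 5 days; M. avium and M. kansasii 37 °C 6 days. Then 20% Tween80 plus Alamar blue added: 4 h (abscessus), 6 days (chelonae), 1 day (others). Tested at 100 μg/mL.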

[4] = system: Mycobacterium tuberculosis; test: Antimycobacterial activity against rifampin-resistant Mycobacterium tuberculosis ATCC 35838; assay type: functional; in short: as §1
[5] = system: Mycobacterium tuberculosis; test: Antimycobacterial activity against streptomycin-resistant Mycobacterium tuberculosis ATCC 35820; assay type: functional; in short: as §1
[6] = system: Mycobacterium tuberculosis; test: Antimycobacterial activity against kanamycin-resistant Mycobacterium tuberculosis ATCC 35827; assay type: functional; in short: as §1

Compound	MIC90 [1] [µg/mL]	MIC90 [2] [µg/mL]	Activity [3]	MIC90 [4] [µg/mL]	MIC90 [5] [µg/mL]	MIC90 [6] [µg/mL]
O=c1cc(-c2ccccc2)c2ccc(Cl)cc2o1	47.3 (≈ 184 µM)	76.5 (≈ 298 µM)	inactive	45.4 (≈ 177 µM)	46.9 (≈ 183 µM)	47.4 (≈ 185 µM)
O=c1cc(-c2ccccc2)c2cc(Cl)ccc2o1			inactive			
CCOC(=O)c1c(-c2ccccc2)c2cc(Cl)ccc2oc1=O	> 100	44.7 (≈ 136 µM)	inactive	46.6 (≈ 142 µM)	49.5 (≈ 151 µM)	> 100
NC[C@H]1O[C@H](O[C@H]2[C@H](O)[C@@H](O[C@H]3O[C@H](CO)[C@@H](O)[C@H](N)[C@H]3O)[C@H](N)C[C@@H]2N)[C@H](O)[C@@H](O)[C@@H]1O [KANAMYCIN]	1.12 (≈ 2.31 µM)	0.72 (≈ 1.49 µM)		0.73 (≈ 1.51 µM)	0.76 (≈ 1.57 µM)	> 25
CO[C@H]1/C=C/O[C@@]2(C)Oc3c(C)c(O)c4c(O)c(c(/C=N/N5CCN(C)CC5)c(O)c4c3C2=O)NC(=O)/C(C)=C\C=C\[C@H](C)[C@H](O)[C@@H](C)[C@@H](O)[C@@H](C)[C@H](OC(C)=O)[C@@H]1C [RIFAMPIN]	0.02 (≈ 0.0243 µM)	0.04 (≈ 0.0486 µM)		> 3.29	0.09 (≈ 0.109 µM)	0.02 (≈ 0.0243 µM)
O=[N+]([O-])c1cn2c(n1)OC[C@@H](OCc1ccc(OC(F)(F)F)cc1)C2 [PRETOMANID]	0.18 (≈ 0.501 µM)	0.05 (≈ 0.139 µM)		0.07 (≈ 0.195 µM)	0.17 (≈ 0.473 µM)	0.34 (≈ 0.946 µM)
N[C@@H]1CONC1=O [CYCLOSERINE]	> 10.2	5 (≈ 49 µM)		4.8 (≈ 47 µM)	4.9 (≈ 48 µM)	4.9 (≈ 48 µM)
NNC(=O)c1ccncc1 [ISONIAZID]	0.04 (≈ 0.292 µM)	> 2.19		0.03 (≈ 0.219 µM)	0.03 (≈ 0.219 µM)	0.07 (≈ 0.51 µM)
CN[C@@H]1[C@H](O[C@H]2[C@H](O[C@H]3[C@H](O)[C@@H](O)[C@H](N=C(N)N)[C@@H](O)[C@@H]3N=C(N)N)O[C@@H](C)[C@]2(O)C=O)O[C@@H](CO)[C@H](O)[C@H]1O [STREPTOMYCIN]	0.53 (≈ 0.911 µM)	0.56 (≈ 0.963 µM)		0.47 (≈ 0.808 µM)	> 9.31	1.48 (≈ 2.54 µM)
CCOC(=O)c1c(-c2ccccc2)c2ccc(Cl)cc2oc1=O	47.3 (≈ 144 µM)	31.7 (≈ 96.4 µM)	inactive	44.7 (≈ 136 µM)	46.9 (≈ 143 µM)	43.9 (≈ 134 µM)
